# Measured values taken from the RNAGym collection of RNA variant scans (doi:10.1038/s41586-018-0170-7).
# B1: tRNA (parent)
# chain: GUUCCGUUGGCGUAAUGGUAACGCGUCUCCCUCCUAAGGAGAAGACUGCGGGUUCGAGUCCCGUACGGAACG
# Variants of: B1
# Assay: yeast fitness, log relative to wild type (ln ratio); higher = fitter; tRNA-Arg(CCU), competitive growth, 37 C, 1 M NaCl
# Outline: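 BY4742 cells without the chromosomal tRNA-Arg(CCU) gene carried a combinatorial variant library on a HIS3 centromeric plasmid, from two independent transformations. After 4 generations in SC-HIS at 30 °C, pools spent ~6.5 generations (~26.5 h) in SC-HIS 1M NaCl at 37 °C, giving three outputs per input, and 125 bp paired-end Illumina reads counted the variants. Fitness is the natural log of each genotype's generations over the wild type's, with generations taken as OD-scaled log2 output/input frequency weighted by inverse variance across replicates.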
row,Variant,yeast fitness (ln)
1,G1A U2G G6A C27U C46U C66A C71U,-0.179
2,G1A A43C C46U C66U C71U,-0.247
3,G1A U2C A69G C71U,-0.17
4,G1A G6U C27U C46U C66A A69G A70G C71U,-0.58
5,G6U C27U A43C C46U C66A A69G,-0.0652
6,G1A U2G G6A A43C,-0.238
7,G1A U2C C27U A43C C66U A69G A70G C71U,-0.21
8,G1A U2C C27U A43C C46U A69G C71U,-0.167
9,G1A U2G C27U C46U A69G A70G,-0.21
10,U2G A43C C46U C66U A69G,-0.199
11,C27U A43C A69G C71U,-0.44
12,U2G G6A A43C A69G C71U,-0.364
13,U2G G6U C27U A43C C46U,-0.127
14,U2C C27U A43C A70G C71U,-0.0236
15,G6U A43C C66A,-0.0198
16,G1A C27U C46U C66A,-0.151
17,U2G G6U A69G A70U,-0.151
18,G6U C46U,-0.0183
19,U2G G6U A69G A70U C71U,-0.26
20,G1A U2C G6U C66A A70G C71U,-0.0113
21,G1A U2G G6A C27U A43C C46U C66U A70G C71U,-0.286

row,Variant,yeast fitness (ln)
1,A43C A69G A70G C71U,-0.0742
2,G1A U2G G6A C27U A43C C66U A69G A70G C71U,-0.563
3,G1A U2C G6A C46U,0.00156
4,G6U A43C C46U C66A A69G C71U,-0.548
5,G1A U2G G6U C66U A70U,-0.211
6,G1A U2G G6A A43C A70U C71U,-0.309
7,G6A C27U A43C C46U A70U,-0.139
8,C27U C66U A69G A70G,-0.19
9,G1A U2C C66U A70G C71U,0.00307
10,G1A U2G G6U A43C C66U A69G A70G C71U,-0.368
11,G1A C27U A43C C66A C71U,-0.277
12,G1A G6A C27U A43C C46U C66A A70G C71U,-0.293
13,G1A U2C G6U A43C C66A A69G A70G C71U,-0.0437
14,G1A U2G G6U C46U C66U A70G,-0.238
15,G1A G6U C27U A70G C71U,-0.352
16,G6U C27U A43C C66U A70U,-0.259
17,G1A U2C G6U C27U C46U C66A A69G A70U,-0.116
18,G6A C27U A43C C46U C66A A69G A70G C71U,-0.292
19,A43C C66A A70G C71U,-0.105
20,G1A U2G C27U A43C C46U A69G A70G C71U,-0.221
21,G6A C27U C66U C71U,-0.171

row,Variant,yeast fitness (ln)
1,G1A U2C G6U A43C A69G A70G C71U,-0.268
2,G1A U2G G6U C27U A69G A70U,-0.362
3,U2G G6A C46U C66A A69G A70U,-0.0517
4,G1A G6A C27U C46U C66A A70U C71U,-0.228
5,G1A U2G A43C C46U C66U A69G C71U,-0.404
6,U2G G6A C27U A43C C46U A69G A70U,-0.159
7,U2G C27U C46U C66A A69G A70G,-0.163
8,U2G C27U A43C C46U C66A A70G,-0.16
9,G1A G6U C27U C66U A69G A70U C71U,-0.45
10,G1A G6A A43C C46U C66U A70G C71U,-0.338
11,G1A C27U A43C,-0.163
12,G6U C66A A70G C71U,-0.233
13,U2C G6A A43C C66A A70U,-0.0851
14,U2G G6A A43C C66A A70G C71U,-0.198
15,G1A C46U C66U A70U,-0.201
16,G1A G6A C46U C66U A70G,-0.189
17,C27U C66A A69G A70U,-0.15
18,U2G G6A C27U C66U,-0.0928
19,G1A U2G A69G A70U,-0.232
20,U2G C27U C71U,-0.0721
21,U2G G6A C27U A70U,-0.283

row,Variant,yeast fitness (ln)
1,G1A A69G A70U C71U,-0.44
2,C46U C66A,-0.0399
3,U2C G6U C27U A43C C46U,-0.0629
4,G1A U2C C27U C66U A69G A70G C71U,-0.585
5,U2G G6A C27U A43C C66U A69G A70U,-0.326
6,U2G G6A C27U A43C C46U A70U,-0.119
7,U2C G6A C27U C66U,-0.217
8,G1A U2G A43C A69G A70U C71U,-0.54
9,G1A G6U C27U C46U C66U A69G A70G C71U,-0.388
10,U2G C46U A69G,-0.208
11,G1A U2G G6A C27U C46U C66U A70U C71U,-0.0596
12,U2G C27U C66A A70U C71U,-0.195
13,U2C G6U C46U A70U C71U,-0.0786
14,G1A U2G C27U C46U C66A A69G A70G C71U,-0.247
15,U2G C27U C46U C66U A70G,-0.117
16,U2G C27U C66U A69G A70U,-0.212
17,G1A C27U C46U A69G A70G C71U,-0.16
18,G1A U2C G6A C66U A70U,-0.0837
19,U2C C27U A43C C46U A69G A70U,-0.169
20,G6U C27U A43C C66U A69G C71U,-0.395
21,A69G C71U,-0.0165
